The target of test [1] is T1, RAS guanyl-releasing protein 1 (Homo sapiens) (UniProt O95267).
T1 sequence (whole entry): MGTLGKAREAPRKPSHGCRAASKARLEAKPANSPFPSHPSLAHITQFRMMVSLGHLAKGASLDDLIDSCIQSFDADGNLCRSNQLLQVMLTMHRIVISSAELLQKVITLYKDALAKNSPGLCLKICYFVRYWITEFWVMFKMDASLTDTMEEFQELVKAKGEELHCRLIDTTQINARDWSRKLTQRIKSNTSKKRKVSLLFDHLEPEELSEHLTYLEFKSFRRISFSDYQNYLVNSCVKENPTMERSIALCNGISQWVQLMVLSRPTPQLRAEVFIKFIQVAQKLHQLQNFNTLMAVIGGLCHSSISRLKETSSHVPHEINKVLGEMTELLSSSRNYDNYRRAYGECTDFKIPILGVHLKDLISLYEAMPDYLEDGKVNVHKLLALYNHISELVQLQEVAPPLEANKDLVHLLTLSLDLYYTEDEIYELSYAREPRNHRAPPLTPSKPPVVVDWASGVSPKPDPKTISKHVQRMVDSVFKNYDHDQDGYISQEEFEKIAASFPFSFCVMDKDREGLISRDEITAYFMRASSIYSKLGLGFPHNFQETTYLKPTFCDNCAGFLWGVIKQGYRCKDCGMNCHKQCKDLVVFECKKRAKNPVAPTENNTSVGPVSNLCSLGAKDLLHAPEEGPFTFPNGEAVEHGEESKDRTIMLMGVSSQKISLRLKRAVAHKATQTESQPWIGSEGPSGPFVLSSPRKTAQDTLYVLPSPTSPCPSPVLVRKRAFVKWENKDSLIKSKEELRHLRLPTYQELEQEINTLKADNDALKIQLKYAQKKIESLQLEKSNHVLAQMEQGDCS
Briefly: Displacement of [3H]PDBu from full length MBP-tagged human RasGRP1 expressed in Escherichia coli BL21 (DE3) after 5 mins in presence of phosphatidylserine by scintillation counting. The gist of the method:
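Competition of [3H]PDBu binding by polyethylene glycol precipitation, with 100 µg/ml phosphatidylserine and ≤0.003% Triton X-100, 5 min at 37 °C. Proteins: full-length purified human PKCα, PKCε; full-length RasGRP1; MBP-RasGRP3 from E. coli BL21(DE3) induced with 0.3 mM IPTG 6 h at room temperature. Ki mean ± SEM of ≥2 experiments, triplicate points.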
(In general: Loss of bound radioactivity is the signal in a displacement assay; it reports binding, not function.)

Test [2] has as its target T2, RAS guanyl-releasing protein 1 (Homo sapiens, UniProt O95267).
T2 sequence (O95267 whole entry): T1 sequence (whole entry)
Briefly: Activation of GFP-tagged RasGRP1 (unknown origin) expressed in HEK293 cells assessed as ERK1/2 phosphorylation after 30 mins by immunoblot method. The test is classed as cell-based. The gist of the method:
(§1)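 Cells expressing GFP-RasGRP1/3 (HEK293 or LNCaP, 48 h after plating, transfected; expression checked by fluorescence 24-48 h later) or Ramos with endogenous RasGRP3 treated with half-log increasing concentrations (max 10 µM), 1000 nM PMA or DMSO, 37 °C, 30 min, 5% CO2. RasGTP by Raf1 RBD bead pulldown and anti-Pan-Ras immunoblot; pERK by western blot. Band intensities normalized to 1000 nM PMA; EC50 from n = 3.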

Test [3] is filed under the species Homo sapiens. The experiment in a line: Selectivity ratio of EC50 for PKCdelta in human Ramos cells expressing RasGRP3 to EC50 for RasGRP3 in human Ramos cells assessed as ERK1/2 phosphorylation. Format: cell-based.
For test [4], the species on record is Homo sapiens. Briefly: Selectivity ratio of EC50 for PKCdelta (unknown origin) expressed in human LNCAP cells harboring GFP-tagged RasGRP3 to EC50 for GFP-tagged RasGRP3 (unknown origin) expressed in human LNCAP cells assessed as ERK1/2 phosphorylation. The test is classed as cell-based.
Test [5] concerns the target Protein kinase C delta type (Homo sapiens, UniProt Q05655). Briefly: Activation of PKCdelta in human Ramos cells expressing RasGRP3 assessed as phosphorylation at ser299 residues after 30 mins by immunoblot method. The test is classed as cell-based. In short, it runs like this: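 PKCδ activation read as phospho-S299 on western blots of lysates (50 µg protein, 10% SDS-PAGE, milk blocking, anti-PKCδS299 overnight). Cells: GFP-RasGRP1/3-transfected HEK293 or LNCaP, or Ramos, treated 30 min at 37 °C with half-log doses (maximum 10 µM), 1000 nM PMA or DMSO. Scanned intensities normalized to 1000 nM PMA; EC50 mean ± SEM, n = 3; values above 10 µM extrapolated.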
Background: In western blotting, separated proteins are transferred to a membrane and probed.

Test [6] deals with T3, Ras guanyl-releasing protein 3 (Homo sapiens, UniProt Q8IV61).
T3 sequence (Q8IV61 whole entry): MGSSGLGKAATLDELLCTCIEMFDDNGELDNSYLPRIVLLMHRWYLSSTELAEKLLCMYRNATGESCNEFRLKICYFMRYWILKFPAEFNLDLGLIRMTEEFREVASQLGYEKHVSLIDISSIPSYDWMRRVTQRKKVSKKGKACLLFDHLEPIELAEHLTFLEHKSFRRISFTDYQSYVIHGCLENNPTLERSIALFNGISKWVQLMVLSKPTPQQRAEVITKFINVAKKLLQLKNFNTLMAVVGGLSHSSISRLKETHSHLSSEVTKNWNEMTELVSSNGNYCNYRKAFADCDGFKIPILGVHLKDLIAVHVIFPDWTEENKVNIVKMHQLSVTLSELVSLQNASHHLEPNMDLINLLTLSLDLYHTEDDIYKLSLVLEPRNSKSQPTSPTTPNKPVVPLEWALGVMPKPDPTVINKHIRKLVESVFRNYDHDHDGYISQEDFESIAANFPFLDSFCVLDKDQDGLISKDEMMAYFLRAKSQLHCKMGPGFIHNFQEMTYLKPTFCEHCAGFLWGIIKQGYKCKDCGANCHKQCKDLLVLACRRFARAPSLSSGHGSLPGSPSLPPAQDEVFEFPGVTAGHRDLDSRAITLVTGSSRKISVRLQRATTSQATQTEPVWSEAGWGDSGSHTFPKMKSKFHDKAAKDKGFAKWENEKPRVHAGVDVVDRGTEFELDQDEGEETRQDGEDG
Briefly: Activation of RasGRP3 in human Ramos cells assessed as ERK1/2 phosphorylation after 30 mins by immunoblot method. Format: cell-based. The gist of the method:
as §1

Test [7] addresses T3, Ras guanyl-releasing protein 3. The experiment in a line: Activation of GFP-tagged RasGRP3 (unknown origin) expressed in human LNCAP cells assessed as ERK1/2 phosphorylation after 30 mins by immunoblot method. The test is classed as cell-based. In short, it runs like this:
as §1

The species named for test [8] is Homo sapiens. The experiment in a line: Selectivity ratio of EC50 for PKCdelta (unknown origin) expressed in human LNCAP cells harboring GFP-tagged RasGRP1 to EC50 for GFP-tagged RasGRP1 (unknown origin) expressed in human LNCAP cells. The test is classed as cell-based.
The species named for test [9] is Homo sapiens. The experiment in a line: Selectivity ratio of EC50 for PKCdelta in human Ramos cells expressing RasGRP3 to EC50 for RasGRP3 in human Ramos cells. Format: cell-based.

Molecules are shown by their SMILES. Activity calls are given as the source filed them. The rule behind the calls is not given here.

Chain of Protein kinase C delta type (Q05655 whole entry): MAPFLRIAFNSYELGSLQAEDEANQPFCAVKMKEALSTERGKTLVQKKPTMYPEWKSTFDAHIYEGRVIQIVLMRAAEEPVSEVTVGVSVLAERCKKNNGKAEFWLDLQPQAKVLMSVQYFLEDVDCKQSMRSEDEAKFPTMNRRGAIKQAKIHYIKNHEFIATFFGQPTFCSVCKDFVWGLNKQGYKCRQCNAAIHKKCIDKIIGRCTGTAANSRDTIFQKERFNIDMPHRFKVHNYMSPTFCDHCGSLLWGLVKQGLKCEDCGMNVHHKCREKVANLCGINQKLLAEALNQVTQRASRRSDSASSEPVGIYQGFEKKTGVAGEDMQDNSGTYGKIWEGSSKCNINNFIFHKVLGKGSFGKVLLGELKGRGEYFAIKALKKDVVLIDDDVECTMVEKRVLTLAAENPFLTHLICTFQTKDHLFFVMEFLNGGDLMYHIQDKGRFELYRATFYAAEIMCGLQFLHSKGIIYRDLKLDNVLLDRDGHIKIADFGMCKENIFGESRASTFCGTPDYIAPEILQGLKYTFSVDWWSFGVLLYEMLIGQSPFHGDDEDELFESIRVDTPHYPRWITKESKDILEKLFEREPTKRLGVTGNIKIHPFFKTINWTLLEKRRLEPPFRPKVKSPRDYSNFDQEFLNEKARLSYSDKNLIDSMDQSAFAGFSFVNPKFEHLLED

The term EC50 denotes the concentration giving half of the maximal effect. Take `Cn1cc(/C=C2\CC(CO)(COC(=O)C(C)(C)C)OC2=O)c2ccccc21` (centres undefined): in [1], the inhibition entry was “Active”. Moreover, the 50% effective concentration (EC50) in [2] was 4.88 µM; in [5], 24.6 µM; in [6], 6.09 µM; in [7], 2.98 µM. Moreover, the Ratio EC50 in the test listed under Homo sapiens [3] stood at 4; in the test filed under Homo sapiens [4] it was 2.8; in the test filed under Homo sapiens [8] it was 8.3; in the test listed under Homo sapiens [9] it was 28.6.

These data come from ChEMBL document CHEMBL4130626, “α-Arylidene Diacylglycerol-Lactones (DAG-Lactones) as Selective Ras Guanine-Releasing Protein 3 (RasGRP3) Ligands” (J Med Chem, 2018).
